Measurements: ChEMBL document CHEMBL1122255, “Synthesis and receptor binding studies relevant to the neuroleptic activities of some 1-methyl-4-piperidylidene-9-substituted-pyrrolo[2,1-b][3]benzazepine derivatives” (J Med Chem, 1983)

What follows are compounds tested against T1, Alpha-1A adrenergic receptor (Bos taurus, UniProt P18130) (assay: Displacement of [3H]- prazosin radioligand binding at the alpha 1-adrenergic binding site of calf cerebral cortex).
T1 sequence (P18130 whole entry): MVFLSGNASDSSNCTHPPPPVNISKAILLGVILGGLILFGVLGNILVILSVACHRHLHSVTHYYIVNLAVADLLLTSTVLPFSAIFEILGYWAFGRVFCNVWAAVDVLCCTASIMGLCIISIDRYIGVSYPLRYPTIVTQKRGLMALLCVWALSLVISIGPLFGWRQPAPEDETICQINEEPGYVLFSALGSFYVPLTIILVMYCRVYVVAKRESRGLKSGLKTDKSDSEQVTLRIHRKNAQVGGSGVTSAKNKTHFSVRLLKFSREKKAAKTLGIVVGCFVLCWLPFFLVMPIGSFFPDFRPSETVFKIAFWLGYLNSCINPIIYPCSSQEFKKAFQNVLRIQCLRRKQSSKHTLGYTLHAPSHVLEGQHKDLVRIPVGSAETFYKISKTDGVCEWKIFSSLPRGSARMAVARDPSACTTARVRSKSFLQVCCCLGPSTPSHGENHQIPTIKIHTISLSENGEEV
Type: tissue-based
`CN1CCC(=C2c3cc(Cl)ccc3CCn3cccc32)CC1` gave a Ki of 0.08 µM.
Compound `CN1CCC(=C2c3cc(Br)ccc3CCn3cccc32)CC1` has a Ki of 0.044 µM.
Work on `CN1CCC(=C2c3cc(SC(F)(F)F)ccc3CCn3cccc32)CC1` yielded a Ki of 0.036 µM.
`CN1CCC(=C2c3cc(SC(F)(F)F)ccc3C=Cn3cccc32)CC1` gave a Ki of 0.013 µM.
Work on `CN1CCC(=C2c3cc(Cl)ccc3C=Cn3cccc32)CC1` yielded a Ki of 0.02 µM.
`CN1CCC(=C2c3cc(C(=O)O)ccc3C=Cn3cccc32)CC1` showed a Ki of 1.2 µM.
Work on `CN1CCC(=C2c3cc(Br)ccc3C=Cn3cccc32)CC1` yielded a Ki of 0.019 µM.
For `CN1CCC(=C2c3ccccc3C=Cn3cccc32)CC1`, the Ki was 0.029 µM.
For `CN1CCC(=C2c3cc(C#N)ccc3C=Cn3cccc32)CC1`, the Ki was 0.03 µM.
Work on `CN1CCC(=C2c3ccccc3CCn3cccc32)CC1` yielded a Ki of 0.13 µM.

What follows are compounds tested against T2, Alpha-2A adrenergic receptor (Bos taurus, UniProt Q28838) (assay: Displacement of [3H]- clonidine radioligand binding at the alpha-2 adrenergic receptor binding site of calf cerebral cortex).
T2 sequence (Q28838 whole entry): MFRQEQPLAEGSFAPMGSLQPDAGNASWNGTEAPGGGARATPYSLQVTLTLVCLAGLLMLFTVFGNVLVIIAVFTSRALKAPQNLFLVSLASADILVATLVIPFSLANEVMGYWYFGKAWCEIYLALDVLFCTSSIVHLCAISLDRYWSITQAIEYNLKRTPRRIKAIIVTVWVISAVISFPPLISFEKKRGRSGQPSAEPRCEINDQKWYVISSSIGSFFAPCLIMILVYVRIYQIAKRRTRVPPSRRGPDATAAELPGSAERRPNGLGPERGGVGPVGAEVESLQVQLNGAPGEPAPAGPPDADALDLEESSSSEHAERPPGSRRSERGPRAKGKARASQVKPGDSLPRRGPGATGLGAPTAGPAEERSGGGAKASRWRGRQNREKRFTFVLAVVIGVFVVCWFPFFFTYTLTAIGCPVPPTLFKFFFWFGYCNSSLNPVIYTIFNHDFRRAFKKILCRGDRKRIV
Type: tissue-based
Procedure, shortened: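 Calf cerebral cortex membranes were incubated with [3H]clonidine (23 Ci/mmol) at 0.2 nM and 3–5 triplicate test concentrations. Nonspecific binding was defined with 100 nM clonidine. Bound ligand was isolated by rapid filtration and counted by liquid scintillation. IC50 for displacing specific binding came from percent inhibition–concentration data by regression.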
`CN1CCC(=C2c3cc(Cl)ccc3CCn3cccc32)CC1` showed a Ki of 0.6 µM.
`CN1CCC(=C2c3cc(Br)ccc3CCn3cccc32)CC1` gave a Ki of 0.43 µM.
For `CN1CCC(=C2c3cc(SC(F)(F)F)ccc3CCn3cccc32)CC1`, the Ki was 0.33 µM.
`CN1CCC(=C2c3cc(SC(F)(F)F)ccc3C=Cn3cccc32)CC1` gave a Ki of 0.23 µM.
`CN1CCC(=C2c3cc(Cl)ccc3C=Cn3cccc32)CC1` was tested, and the Ki was 0.31 µM.
`CN1CCC(=C2c3cc(C(=O)O)ccc3C=Cn3cccc32)CC1` was tested, and the Ki was 77 µM.
For `CN1CCC(=C2c3cc(C#N)ccc3CCn3cccc32)CC1`, the Ki was 2.05 µM.
In the case of `CN1CCC(=C2c3cc(Br)ccc3C=Cn3cccc32)CC1`, the Ki is reported as 0.21 µM.
For `CN1CCC(=C2c3ccccc3C=Cn3cccc32)CC1`, the Ki was 0.226 µM.
For `CN1CCC(=C2c3cc(C#N)ccc3C=Cn3cccc32)CC1`, the Ki was 1.03 µM.
In the case of `CN1CCC(=C2c3ccccc3CCn3cccc32)CC1`, the Ki is reported as 0.73 µM.

What follows are compounds tested against Muscarinic acetylcholine receptor (assay: Displacement of [3H]- QNB binding at the muscarinic-cholinergic binding site of rat brain S1).
`CN1CCC(=C2c3cc(Cl)ccc3CCn3cccc32)CC1` showed a Ki of 0.048 µM.
In the case of `CN1CCC(=C2c3cc(Br)ccc3CCn3cccc32)CC1`, the Ki is reported as 0.06 µM.
With `CN1CCC(=C2c3cc(SC(F)(F)F)ccc3CCn3cccc32)CC1` the Ki was 0.25 µM.
In the case of `CN1CCC(=C2c3cc(SC(F)(F)F)ccc3C=Cn3cccc32)CC1`, the Ki is reported as 0.088 µM.
For `CN1CCC(=C2c3cc(Cl)ccc3C=Cn3cccc32)CC1`, the Ki was 0.02 µM.
In the case of `CN1CCC(=C2c3cc(C(=O)O)ccc3C=Cn3cccc32)CC1`, the Ki is reported as 9.8 µM.
`CN1CCC(=C2c3cc(C#N)ccc3CCn3cccc32)CC1` was tested, and the Ki was 0.27 µM.
For `CN1CCC(=C2c3cc(Br)ccc3C=Cn3cccc32)CC1`, the Ki was 0.018 µM.
`CN1CCC(=C2c3ccccc3C=Cn3cccc32)CC1` was tested, and the Ki was 0.0145 µM.
Work on `CN1CCC(=C2c3ccccc3C=Cc3ccccc32)CC1` [CYPROHEPTADINE] yielded a Ki of 0.004 µM.
For `CN1CCC(=C2c3cc(C#N)ccc3C=Cn3cccc32)CC1`, the Ki was 0.021 µM.
In the case of `CN1CCC(=C2c3cc(C(=O)O)ccc3CCn3cccc32)CC1`, the Ki is reported as > 50 µM.
With `CN1CCC(=C2c3ccccc3CCn3cccc32)CC1` the Ki was 0.049 µM.
